Test results from ChEMBL document CHEMBL1124497, “Thromboxane A2 synthetase inhibitors. 2. Syntheses and activities of tetrahydronaphthalene and indan derivatives” (J Med Chem, 1989).

Experiments:
Format in all cases: functional
[1] = system: Rattus norvegicus; test: Inhibition of thromboxane B2 production in whole blood of rat 75 min after intravenous injection of compound at 0.1 mg/kg; conditions: 1.25 h
In short: (§1)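 The compound was given intravenously to rats in physiological saline; controls received vehicle. Whole blood was drawn from the external jugular vein under anesthesia at 15, 45 and 75 min. Samples were kept on ice 15 min, clotted at 37 °C for 1 h and centrifuged (1000g, 10 min). Serum TXB₂ was measured by radioimmunoassay and expressed as % inhibition.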

[2] = system: Rattus norvegicus; test: Inhibition of thromboxane B2 production in whole blood of rats, 6 hr after a peroral dose of 1.0 mg/kg; conditions: route oral
In short: (§2)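 Rats were dosed orally at 1 mg/kg with compound suspended in water; controls received vehicle. Whole blood was drawn from the external jugular vein under anesthesia at 1, 3 and 6 h, held on ice 15 min, then clotted at 37 °C for 1 h. Serum was separated at 1000g for 10 min. TXB₂, 6-keto-PGF₁α (the PGI₂ metabolite) and PGE₂ were measured by radioimmunoassay. Prostanoid enhancement is expressed as x-fold at 1 h.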

[3] = system: Rattus norvegicus; test: Inhibition of thromboxane B2 production in whole blood of rat 15 min after intravenous injection of compound at 0.1 mg/kg; conditions: 0.25 h; in short: as §1
[4] = system: Rattus norvegicus; test: Inhibition of thromboxane B2 production in whole blood of rats, 3h after a peroral dose of 1.0 mg/kg; conditions: route oral; in short: as §2
[5] = system: Rattus norvegicus; test: Increase in serum prostaglandin I2 levels in incubated whole blood from rats, 1 hr following 1 mg/kg p.o.; conditions: route oral; in short: as §2
[6] = system: Rattus norvegicus; test: Inhibition of thromboxane B2 production in whole blood of rat 45 min after intravenous injection of compound at 0.1 mg/kg; conditions: 0.75 h; in short: as §1
[7] = species: Rattus norvegicus; test: In vitro inhibition of thromboxane A2 production in rat platelet-rich plasma.
In short: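 Citrated rat platelet-rich plasma (4 × 10⁷ platelets) was preincubated with compound for 1 min at room temperature with gentle shaking. Sodium arachidonate (final 0.5 mmol) started the reaction, which ran 5 min at room temperature with vigorous shaking. Indomethacin (final 0.1 mmol) stopped it. After centrifugation (1000g, 5 min), supernatant TXB₂ was measured by radioimmunoassay. IC₅₀ is the concentration giving 50% inhibition of TXB₂ production.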

[8] = system: Rattus norvegicus; test: Enhancement of prostaglandin E2 levels in serum of incubated whole blood at 1 hr after an oral dose of 1 mg/kg; in short: as §2
[9] = system: Rattus norvegicus; test: Inhibition of thromboxane B2 production in whole blood of rats 1 hr following 1 mg/kg p.o.; conditions: route oral; in short: as §2
[10] = system: Rattus norvegicus; test: Inhibition of thromboxane B2 production in whole blood of rats, 4 hr after a peroral dose of 0.1 mg/kg; conditions: route oral
[11] = system: Rattus norvegicus; test: Inhibition of thromboxane B2 production in whole blood of rats, 1 hr after a peroral dose of 0.1 mg/kg; conditions: route oral
[12] = system: Rattus norvegicus; test: Inhibition of thromboxane A2 production in whole blood of rats, 4 hr after a peroral dose of 0.1 mg/kg; conditions: route oral
[13] = system: Rattus norvegicus; test: Inhibition of thromboxane A2 production in whole blood of rats, 4 hr after a peroral dose of 1.0 mg/kg; conditions: route oral

## O=C([O-])c1ccc2c(c1)CCC(Cc1cncs1)C2.[Na+] (stereo unspecified)
[1]
  inhibition in vivo at 0.1 mg/kg: 75%
[2]
  inhibition in vivo at 1 mg/kg: 78%
[3]
  inhibition in vivo at 0.1 mg/kg: 90%
[4]
  inhibition in vivo at 1 mg/kg: 88%
[5]
  x fold: 2.55
[6]
  inhibition in vivo at 0.1 mg/kg: 87%
[7]
  IC50: 140 nM
[8]
  x fold: 5.26
[9]
  inhibition in vivo at 1 mg/kg: 93%

## O=C([O-])c1cccc2c1CCCC2CCc1cncs1.[Na+] (stereo unspecified)
[1]
  inhibition in vivo at 0.1 mg/kg: 67%
[2]
  inhibition in vivo at 1 mg/kg: 86%
[3]
  inhibition in vivo at 0.1 mg/kg: 88%
[4]
  inhibition in vivo at 1 mg/kg: 93%
[5]
  x fold: 2.68
[6]
  inhibition in vivo at 0.1 mg/kg: 79%
[7]
  IC50: 370 nM
[8]
  x fold: 5.63
[9]
  inhibition in vivo at 1 mg/kg: 97%

## C/C(=C\c1ccc(Cc2cncs2)cc1)C(=O)O
[7]
  IC50: 220 nM
[9]
  inhibition in vivo at 1 mg/kg: 44%

## O=C(O)c1ccc2c(c1)CCCC2CCn1ccnc1 (stereo unspecified)
[1]
  inhibition in vivo at 0.1 mg/kg: 46%
[2]
  inhibition in vivo at 1 mg/kg: 28%
[3]
  inhibition in vivo at 0.1 mg/kg: 84%
[4]
  inhibition in vivo at 1 mg/kg: 59%
[5]
  x fold: 3.38
[6]
  inhibition in vivo at 0.1 mg/kg: 53%
[7]
  IC50: 14000 nM
[8]
  x fold: 10.05
[9]
  inhibition in vivo at 1 mg/kg: 93%

## O=C(O)/C=C/c1ccc(Cc2cncs2)cc1
[7]
  IC50: 1500 nM
[9]
  inhibition in vivo at 1 mg/kg: 39%

## C/C(=C\c1ccc(Cc2cccnc2)cc1)C(=O)O
[2]
  inhibition in vivo at 1 mg/kg: 44%
[4]
  inhibition in vivo at 1 mg/kg: 64%
[5]
  x fold: 2.55
[7]
  IC50: 150 nM
[8]
  x fold: 3.87
[9]
  inhibition in vivo at 1 mg/kg: 71%

## O=C([O-])C1CCc2cc(Cc3cncs3)ccc2C1.[Na+] (stereo unspecified)
[5]
  x fold: 2.65
[7]
  IC50: 1900 nM
[8]
  x fold: 5.91
[9]
  inhibition in vivo at 1 mg/kg: 69%

## O=C([O-])c1ccc2c(c1)CC(Cc1cncs1)C2.[Na+] (stereo unspecified)
[1]
  inhibition in vivo at 0.1 mg/kg: 26%
[2]
  inhibition in vivo at 1 mg/kg: 52%
[3]
  inhibition in vivo at 0.1 mg/kg: 77%
[4]
  inhibition in vivo at 1 mg/kg: 87%
[5]
  x fold: 3.52
[6]
  inhibition in vivo at 0.1 mg/kg: 62%
[7]
  IC50: 400 nM
[8]
  x fold: 9.55
[9]
  inhibition in vivo at 1 mg/kg: 94%

## O=C(O)c1ccc(OCCc2cncs2)cc1
[2]
  inhibition in vivo at 1 mg/kg: 54%
[4]
  inhibition in vivo at 1 mg/kg: 83%
[5]
  x fold: 3.14
[7]
  IC50: 3800 nM
[9]
  inhibition in vivo at 1 mg/kg: 88%

## Cl.O=C(O)c1ccc2c(c1)CCC(Cn1ccnc1)C2 (stereo unspecified)
[1]
  inhibition in vivo at 0.1 mg/kg: 88%
[10]
  inhibition in vivo at 0.1 mg/kg: 76%
[2]
  inhibition in vivo at 1 mg/kg: 88%
[3]
  inhibition in vivo at 0.1 mg/kg: 95%
[4]
  inhibition in vivo at 1 mg/kg: 93%
[5]
  x fold: 2.91
[6]
  inhibition in vivo at 0.1 mg/kg: 93%
[7]
  IC50: 1100 nM
[8]
  x fold: 5.9
[11]
  inhibition in vivo at 0.1 mg/kg: 85%
[9]
  inhibition in vivo at 1 mg/kg: 98%

## Cl.O=C(O)c1ccc2c(c1)CC(Cn1ccnc1)CC2 (stereo unspecified)
[5]
  x fold: 1.99
[7]
  IC50: 5600 nM
[8]
  x fold: 4.27
[9]
  inhibition in vivo at 1 mg/kg: 57%

## Cl.O=C(O)c1cccc2c1CCCC2CCn1ccnc1 (stereo unspecified)
[1]
  inhibition in vivo at 0.1 mg/kg: 64%
[2]
  inhibition in vivo at 1 mg/kg: 76%
[3]
  inhibition in vivo at 0.1 mg/kg: 79%
[4]
  inhibition in vivo at 1 mg/kg: 93%
[5]
  x fold: 3.02
[6]
  inhibition in vivo at 0.1 mg/kg: 74%
[7]
  IC50: 5400 nM
[8]
  x fold: 5.88
[9]
  inhibition in vivo at 1 mg/kg: 93%

## O=C(O)c1cccc2c1CCC2CCn1ccnc1 (stereo unspecified)
[7]
  IC50: 860 nM
[9]
  inhibition in vivo at 1 mg/kg: 97%

## Cl.O=C(O)c1ccc2c(c1)CC(Cn1ccnc1)C2 (stereo unspecified)
[1]
  inhibition in vivo at 0.1 mg/kg: 51%
[2]
  inhibition in vivo at 1 mg/kg: 74%
[3]
  inhibition in vivo at 0.1 mg/kg: 73%
[4]
  inhibition in vivo at 1 mg/kg: 90%
[5]
  x fold: 3.57
[6]
  inhibition in vivo at 0.1 mg/kg: 60%
[7]
  IC50: 6600 nM
[8]
  x fold: 6.93
[9]
  inhibition in vivo at 1 mg/kg: 95%

## Cl.O=C(O)C1Cc2ccc(Cn3ccnc3)cc2C1 (stereo unspecified)
[1]
  inhibition in vivo at 0.1 mg/kg: 32%
[2]
  inhibition in vivo at 1 mg/kg: 61%
[3]
  inhibition in vivo at 0.1 mg/kg: 58%
[4]
  inhibition in vivo at 1 mg/kg: 75%
[5]
  x fold: 3.14
[6]
  inhibition in vivo at 0.1 mg/kg: 46%
[7]
  IC50: 7200 nM
[8]
  x fold: 7.27
[9]
  inhibition in vivo at 1 mg/kg: 87%

## Cl.O=C(O)C1CCc2cc(Cn3ccnc3)ccc2C1 (stereo unspecified)
[2]
  inhibition in vivo at 1 mg/kg: 49%
[4]
  inhibition in vivo at 1 mg/kg: 69%
[5]
  x fold: 2.22
[7]
  IC50: 1400 nM
[8]
  x fold: 4.79
[9]
  inhibition in vivo at 1 mg/kg: 88%

## O=C(O)CCCC/C=C(\c1ccccc1)c1cccnc1 [(E)-ISBOGREL]
[12]
  inhibition in vivo at 0.1 mg/kg: 40%
[13]
  inhibition in vivo at 1 mg/kg: 80%
[7]
  IC50: 250 nM
[11]
  inhibition in vivo at 0.1 mg/kg: 75%
[9]
  inhibition in vivo at 1 mg/kg: 96%

## Cc1c(Cn2ccnc2)c2ccccc2n1CCC(=O)O [DAZMEGREL]
[1]
  inhibition in vivo at 0.1 mg/kg: 29%
[2]
  inhibition in vivo at 1 mg/kg: 40%
[3]
  inhibition in vivo at 0.1 mg/kg: 11%
[4]
  inhibition in vivo at 1 mg/kg: 71%
[5]
  x fold: 2.26
[6]
  inhibition in vivo at 0.1 mg/kg: 46%
[7]
  IC50: 12000 nM
[8]
  x fold: 5.36
[9]
  inhibition in vivo at 1 mg/kg: 92%

## O=C(O)c1ccc(OCCn2ccnc2)cc1 [DAZOXIBEN]
[2]
  inhibition in vivo at 1 mg/kg: 8%
[3]
  inhibition in vivo at 0.1 mg/kg: 25%
[4]
  inhibition in vivo at 1 mg/kg: 21%
[5]
  x fold: 1.9
[6]
  inhibition in vivo at 0.1 mg/kg: 6%
[7]
  IC50: 11000 nM
[8]
  x fold: 3.91
[9]
  inhibition in vivo at 1 mg/kg: 50%

## O=C(O)/C=C/c1ccc(Cn2ccnc2)cc1 [OZAGREL]
[1]
  inhibition in vivo at 0.1 mg/kg: 46%
[2]
  inhibition in vivo at 1 mg/kg: 11%
[3]
  inhibition in vivo at 0.1 mg/kg: 89%
[4]
  inhibition in vivo at 1 mg/kg: 42%
[5]
  x fold: 2.5
[6]
  inhibition in vivo at 0.1 mg/kg: 72%
[7]
  IC50: 4500 nM
[8]
  x fold: 4.8
[9]
  inhibition in vivo at 1 mg/kg: 91%
